Assay [1] has as its target T1, Peroxisome proliferator-activated receptor gamma (Homo sapiens) (UniProt P37231).
T1 sequence (whole entry): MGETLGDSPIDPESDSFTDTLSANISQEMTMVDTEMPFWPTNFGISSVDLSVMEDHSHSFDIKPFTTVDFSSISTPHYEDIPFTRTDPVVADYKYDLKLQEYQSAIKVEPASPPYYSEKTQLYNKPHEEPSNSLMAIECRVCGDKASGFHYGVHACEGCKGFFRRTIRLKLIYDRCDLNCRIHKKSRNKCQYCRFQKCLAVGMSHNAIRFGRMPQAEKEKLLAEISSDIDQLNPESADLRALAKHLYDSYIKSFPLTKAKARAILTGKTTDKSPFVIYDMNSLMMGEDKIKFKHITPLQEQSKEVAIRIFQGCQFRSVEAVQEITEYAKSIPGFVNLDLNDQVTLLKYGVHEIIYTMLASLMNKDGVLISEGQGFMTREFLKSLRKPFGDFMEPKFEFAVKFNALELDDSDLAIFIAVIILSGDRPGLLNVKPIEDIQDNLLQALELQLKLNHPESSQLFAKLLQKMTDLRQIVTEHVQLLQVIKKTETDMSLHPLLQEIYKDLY
Kind of assay: Displacement of Fluoromone from GST-tagged recombinant human PPARgamma ligand binding domain at 10 uM by LanthaScreen TR-FRET assay relative to pioglitazone. The method, boiled down:
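Recombinant GST-tagged PPARγ LBD incubated with terbium-labelled anti-GST antibody and fluorescein-labelled pan-PPAR agonist Fluoromone (5 nM), triplicates; DMSO negative control, pioglitazone and telmisartan positive controls. TR-FRET read as 520/495 nm emission ratio; compound autofluorescence subtracted as blank. Displacement expressed relative to pioglitazone.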
Background: TR-FRET usually uses a lanthanide donor and a delayed reading to cut background.

The target in assay [2] is T2, Peroxisome proliferator-activated receptor gamma (Homo sapiens, UniProt P37231).
T2 sequence (P37231 whole entry): T1 sequence (whole entry)
Kind of assay: Displacement of Fluoromone from GST-tagged recombinant human PPARgamma ligand binding domain by LanthaScreen TR-FRET assay.

The target in assay [3] is T1, Peroxisome proliferator-activated receptor gamma (Homo sapiens). Nature of the assay: Transactivation of GAL4-fused human PPARgamma ligand binding domain expressed in African green monkey COS7 cells at 10 uM after 42 hrs by dual luciferase reporter gene assay relative to pioglitazone. To be noted: COS-7. In kind it is cell-based. The method, boiled down:
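COS-7 cells seeded at 10^4 cells/well in DMEM with 10% FCS, grown 24 h at 37 °C, 5% CO2. Transiently transfected in serum- and antibiotic-free medium with pGal5-TK-Luc (30 ng), pGal4-PPARγ-LBD (3 ng) and pRenilla-CMV (1 ng). Compounds or DMSO vehicle added after 4 h, triplicates; dual-luciferase read after 42 h. Activation relative to pioglitazone.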
Background: Reporter assays use an easily measured gene product as a stand-in for the process of interest.

The target of assay [4] is T2, Peroxisome proliferator-activated receptor gamma. Nature of the assay: Transactivation of GAL4-fused human PPARgamma ligand binding domain expressed in African green monkey COS7 cells after 42 hrs by dual luciferase reporter gene assay. In kind it is cell-based, COS-7.

This is an account of results in ChEMBL document CHEMBL3872226, “Evaluation of selected 3D virtual screening tools for the prospective identification of peroxisome proliferator-activated receptor (PPAR) γ partial agonists” (Eur J Med Chem, 2016).

Broadly, the inhibition is the share of the control response that was lost under treatment. By EC50 is commonly meant the concentration that produces a half-maximal response.

For the compound `COc1ccc(-c2cn3cccc(OCc4ccc(Cl)c(Cl)c4)c3n2)cc1`, the inhibition in assay [1] came out at 60%. Further, in assay [2], the concentration giving a half-maximal response (EC50) is 3100 nM.

Turning to `Cc1[nH]c2ccccc2c1SCc1nnc(SCc2ccccc2)n1C`, the Activity in assay [3] was 9.8%.

For the compound `CSc1nc(Sc2nnc(-c3cc(C(F)(F)F)cc(C(F)(F)F)c3)[nH]2)cc(Sc2nnc(-c3cc(C(F)(F)F)cc(C(F)(F)F)c3)[nH]2)n1`, the inhibition in assay [1] was found to be 76%. For the same compound, the half-maximal effective concentration (EC50) in assay [2] amounted to 5400 nM.

With `N#CC(/N=C/c1cc(Cl)cc(Cl)c1O)=C(C#N)/N=C/c1cc(Cl)cc(Cl)c1O`, the inhibition in assay [1] was determined as 46%.

For the compound `Cc1c(NS(=O)(=O)c2ccc(S(=O)(=O)c3ccccc3)s2)c(=O)n(-c2ccccc2)n1C`, the Activity in assay [3] was determined as 7.8%.

Regarding `COc1cc2c(cc1OC)C(/C=C1\SC(C(=O)c3cccs3)=NN1c1ccc(C)cc1)=NCC2`, in assay [1], the inhibition worked out at 42%.

For `Cc1nn(C)c(Cl)c1S(=O)(=O)Nc1ccc(Oc2ccc(F)cc2)cc1`, the Activity in assay [3] amounted to 3%.

For the compound `Cc1cc(Oc2nc(NCCSC(C)(C)C)nc(Oc3cc(C)c(Cl)c(C)c3)n2)cc(C)c1Cl`, the Activity in assay [3] came to 9%.

Take `O=S(=O)(CS(=O)(=O)Oc1cc(Cl)cc(Cl)c1)Oc1cc(Cl)cc(Cl)c1`: in assay [1], the inhibition is 48%.

For the compound `O=S(=O)(Nc1cc(Cc2cc(NS(=O)(=O)c3ccccc3)cc(C(F)(F)F)c2)cc(C(F)(F)F)c1)c1ccccc1`, the concentration for a half-maximal effect (EC50) in assay [4] came out at 3400 nM; in assay [2], 600 nM. The inhibition in assay [1] came to 99%. For the same compound, the Activity in assay [3] was 23.7%.

On to `Cc1noc(C)c1-c1noc(CSCc2ccc(Cl)cc2)n1`, for which the Activity in assay [3] came out at 8.4%.

As for `O=C(CSCc1ccc(Cl)c(Cl)c1)c1ccc(OCc2ccc([N+](=O)[O-])cc2)cc1`, the Activity in assay [3] was 11.1%.

On to `O=S(=O)(Nc1ccc(Oc2ccc(OC(F)(F)F)cc2)cc1)c1cc(Cl)c(Cl)cc1Cl`, for which the inhibition in assay [1] was 45%.

Compound `COc1ccc(CCNc2ccc(C(F)(F)F)cc2/N=C/c2cc(Cl)cc(Cl)c2O)cc1OC` came in with an Activity in assay [3] of 9.9%.

Compound `O=C(O)c1cn(C2CCCCC2)c2ccccc2c1=O` displayed an Activity in assay [3] of 12%.

`O=c1n(Cc2ccc(Cl)cc2Cl)c2ccccc2n1Cc1ccc(Cl)cc1Cl` came in with an Activity in assay [3] of 9.1%.

As to `O=C(CN1c2ccccc2Sc2ccccc21)NNC(=S)NCc1ccccc1`, the results for the EC50 in assay [4] and in assay [2] were 21700 nM and 2800 nM, respectively. Also, the inhibition in assay [1] was 86%. Moreover, the Activity in assay [3] turned out to be 41.9%.

Turning to `Oc1c(O)c(CN2CCCCC2)c2ccccc2c1CN1CCCCC1`, the Activity in assay [3] worked out at 2.7%.

With `N#Cc1c(SCc2ccccc2)nc2c(c1/C=C\c1ccccc1)CCC2`, the Activity in assay [3] worked out at 14.4%.

As for `CCCc1nc2c(C)cc(-c3nc4ccccc4n3C)cc2n1Cc1ccc(-c2ccccc2C(=O)O)cc1` [TELMISARTAN], the inhibition in assay [1] came out at 91%. Also, the concentration for a half-maximal effect (EC50) in assay [2] is 700 nM.

`Cc1noc(C)c1-c1nc(CS(=O)(=O)Cc2ccc(Cl)cc2)no1` gave an Activity in assay [3] of 12.8%.

In assay [3], `CC(C)(CC(=O)O)CC(=O)N1CCCN(c2nccc(C(F)(F)F)n2)CC1` had an Activity of 9.8%.

Consider `Cn1ccnc1SCc1nccn1Cc1ccc(Cl)cc1`, for which the Activity in assay [3] came out at 8.1%.

In the case of `Cc1nc(CSc2nnc(-c3ccc(C(F)(F)F)cc3)n2Cc2ccco2)cs1`, in assay [3], the Activity was 2.8%.

Regarding `COc1nc(-c2ccc(OCc3ccccc3)cc2OCc2ccc(F)cc2)cc(-c2ccc(C)cc2)c1C#N`, the Activity in assay [3] was 9.5%.

Compound `O=C(CSc1nnc(SCC(=O)NCCSCc2ccco2)s1)NCCSCc1ccco1` registered an Activity in assay [3] of 12.3%.

Regarding `O=S(=O)(c1ccc(Cl)cc1)c1cnn(S(=O)(=O)c2ccc(Cl)cc2Cl)c1-c1ccc(Cl)cc1`, the inhibition in assay [1] was 80%. Besides, the 50% effective concentration (EC50) in assay [2] amounted to 2100 nM.

On to `Cc1ccc(S(=O)(=O)n2nc(C)c(Sc3nccn3C)c2C)cc1`, for which the Activity in assay [3] was determined as 10.1%.

`Cc1ccc(S(=O)(=O)Nc2ccc(Oc3cccnc3)nc2)cc1` returned an Activity in assay [3] of 6%.

The compound `Cc1ccc(Sc2c(C(=O)O)cnc3c2c(C)nn3C)cc1` displayed an Activity in assay [3] of 7%.
